Reference: ChEMBL document CHEMBL1149846, “The role of lipophilicity in determining binding affinity and functional activity for 5-HT2A receptor ligands” (Bioorg Med Chem, 2008)

Experiments:
[1] = target: T1, 5-hydroxytryptamine receptor 2A (Rattus norvegicus, UniProt P14842); assay: Displacement of [3H]MDL100907 from 5HT2A receptor in Sprague-Dawley rat brain by liquid scintillation spectroscopy
Method in brief: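 Frontal cortex from male Sprague-Dawley rat brains, washed in 50 mM Tris-HCl pH 7.4 and resuspended in buffer with 0.5 mM Na2EDTA, 10.0 μM pargyline, 5.7 mM CaCl2 and 0.1% ascorbate. Cinanserin (10 μM) defined nonspecific binding. Bound label was collected by GF/C filtration and counted. Values from ≥3 experiments, each in triplicate.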

[2] = target: 5-hydroxytryptamine receptor 2A (Rattus norvegicus) (UniProt P14842); assay: Antagonist activity at Sprague-Dawley rat 5HT2A receptor by drug discrimination assay; type: functional; settings: filed as antagonist
[3] = target: 5-hydroxytryptamine receptor 2A (Rattus norvegicus) (UniProt P14842); assay: Agonist activity at Sprague-Dawley rat 5HT2A receptor by drug discrimination assay; type: functional; settings: filed as agonist
[4] = target: T1, 5-hydroxytryptamine receptor 2A; assay: Displacement of [3H]ketanserin from 5HT2A receptor in Sprague-Dawley rat brain by liquid scintillation spectroscopy

T1 sequence (P14842 whole entry): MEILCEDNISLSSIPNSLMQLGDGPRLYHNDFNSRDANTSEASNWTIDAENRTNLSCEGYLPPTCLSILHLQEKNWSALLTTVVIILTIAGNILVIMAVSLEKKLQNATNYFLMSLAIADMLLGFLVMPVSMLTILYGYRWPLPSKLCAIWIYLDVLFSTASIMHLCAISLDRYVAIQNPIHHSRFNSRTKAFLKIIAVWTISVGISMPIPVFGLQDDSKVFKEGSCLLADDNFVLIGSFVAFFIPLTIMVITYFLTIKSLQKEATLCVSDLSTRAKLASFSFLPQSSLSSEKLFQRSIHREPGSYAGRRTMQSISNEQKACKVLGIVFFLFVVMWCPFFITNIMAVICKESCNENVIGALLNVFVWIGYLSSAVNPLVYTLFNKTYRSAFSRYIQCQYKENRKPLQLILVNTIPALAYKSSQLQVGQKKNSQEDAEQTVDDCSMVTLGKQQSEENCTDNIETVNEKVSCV
Sequence of 5-hydroxytryptamine receptor 2A (Rattus norvegicus) (P14842 whole entry): as above

Row | SMILES | Ki [1] | Efficacy [2] | Efficacy [3] | Ki [4]
1 | CSc1c2c(c(CC(C)N)c3c1OCC3)CCO2 (racemic) | 476 nM | – | – | –
2 | CC(N)Cc1cc(F)c(Br)cc1F (racemic) | 2510 nM | Antagonist | – | –
3 | CC(N)Cc1c2ccoc2c(Br)c2ccoc12 (racemic) | – | – | Agonist | –
4 | COc1cc(C)cc(OC)c1CC(C)N (racemic) | – | – | Agonist | 351 nM
5 | CN(C)CCc1c[nH]c2sccc12 | 3680 nM | Antagonist | – | –
6 | CC(N)Cc1c2c(c(Br)c3c1OCC3)OCC2 (racemic) | – | – | Agonist | –
7 | Cc1nc2sccn2c(=O)c1CCN1CCC(=C(c2ccc(F)cc2)c2ccc(F)cc2)CC1 | – | Antagonist | – | –
8 | COc1cc(CC(C)N)c(OC)cc1Br (racemic) | – | – | Agonist | –
9 | NCCc1c2c(cc3c1OCC3)OCC2 | – | – | Agonist | –
10 | CC(N)Cc1c2ccccc2c(Br)c2ccccc12 (racemic) | 313 nM | Antagonist | – | –
11 | COc1cc(CCN)cc(OC)c1OCCc1ccccc1 | – | Antagonist | – | 59 nM
12 | COc1cc(CC(C)N)c(OC)cc1C (racemic) [DOM] | – | – | – | 100 nM
13 | CSc1cc(CC(C)N)c(SC)cc1C (racemic) | – | Antagonist | – | 177 nM
14 | COc1cc(CC(C)N)c(OC)cc1I (racemic) | – | – | Agonist | 19 nM
15 | COc1cc2c(cc1Br)OCCC(N)C2 (racemic) | – | – | – | 422 nM
16 | COc1cc(C(F)(F)F)c(OC)cc1CC(C)N (racemic) | – | – | Agonist | 33 nM
17 | CN(C)CCc1c[nH]c2cccc(O)c12 [PSILOCIN] | 323 nM | – | Agonist | –
18 | CN(C)CCc1c[nH]c2ccccc12 | 1640 nM | – | Agonist | –
19 | CCc1cc(OC)c(CC(C)N)cc1OC (racemic) | – | – | Agonist | –
20 | CN(C)CCc1c[nH]c2ccsc12 | 4610 nM | Antagonist | – | –
21 | NCCc1c2c(c(Br)c3c1OCC3)OCC2 | – | – | Agonist | –
22 | COc1cc(CCN)cc(OC)c1OC | – | – | Agonist | –
